Converted amounts (≈) assume the structure as drawn. The source made the active and inactive calls. The rule behind the calls is not given here.
How the values were obtained:
[1] = Cytotoxicity against human IMR90 cells assessed as cell viability after 72 hrs by MTS assay; assay type: cell-based; settings: IMR-90, 72 h
[2] = molecular target: T1, NAD-dependent protein deacetylase sirtuin-2 (Homo sapiens) (UniProt Q8IXJ6); assay: Inhibition of SIRT2 in human MDA-MB-231 cells assessed as increase in acetylated p53 at Lys382 and alpha-tubulin level at 2 to 4 uM after 24 hrs by Western blot analysis; assay type: cell-based
T1 sequence (whole entry): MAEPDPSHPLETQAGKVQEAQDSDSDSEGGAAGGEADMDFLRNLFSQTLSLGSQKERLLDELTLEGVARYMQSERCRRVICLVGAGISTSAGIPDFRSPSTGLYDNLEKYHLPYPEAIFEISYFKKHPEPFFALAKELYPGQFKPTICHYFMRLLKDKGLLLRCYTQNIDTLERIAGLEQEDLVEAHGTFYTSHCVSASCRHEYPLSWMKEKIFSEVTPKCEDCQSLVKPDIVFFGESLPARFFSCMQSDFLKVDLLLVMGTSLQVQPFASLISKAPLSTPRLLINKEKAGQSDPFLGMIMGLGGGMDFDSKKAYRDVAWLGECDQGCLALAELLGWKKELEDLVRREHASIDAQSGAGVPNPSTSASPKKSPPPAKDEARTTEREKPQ
Procedure, shortened: (§1)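 Cells seeded at 50,000 cells/mL in high-glucose DMEM containing compound (0.5% v/v DMSO) and incubated at 37 °C, 5% CO2: HepG2 6 h, MDA-MB-231 24 h. Washed cells were lysed on ice ≥20 min in Tris/NaCl/EDTA/Triton buffer with protease and phosphatase inhibitors, then protein measured by Bradford. SDS-PAGE blots were probed overnight at 4 °C with primary antibodies and detected by HRP/ECL, with re-probing after stripping. Each blot was repeated ≥3 times.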

[3] = molecular target: T1, NAD-dependent protein deacetylase sirtuin-2 (Homo sapiens); assay: (§2) Non-competitive inhibition of human recombinant SIRT2 using Z-QPK(Me)2K(Ac) as substrate assessed as decrease in maximal enzyme activity preincubated for 60 mins followed by substrate addition measured after 30 mins by double-reciprocal plot analysis in presence of 5 mM NAD+
Procedure, shortened: (§3)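 Recombinant human SIRT2 at 0.2 unit/well, preincubated 60 min at 25 °C (400 rpm) with inhibitor at four levels including zero, 2.5% DMSO. Detection reagent (acetylated Z-QPK(Me)2K(Ac)-aminoluciferin, NAD and developer) was premixed 60 min at 37 °C, added, and incubated 30 min at 25 °C before luminescence was read. For line 17, substrate was varied (4.12–333.3 µM) at fixed NAD. For line 16, NAD was varied (four levels) at 38.5 µM substrate. Double-reciprocal plots were made, and their slopes replotted against inhibitor concentration for apparent Ki.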

[4] = molecular target: T2, NAD-dependent protein deacetylase sirtuin-2 (Homo sapiens, UniProt Q8IXJ6); assay: as §2; settings: read-out: Ki(app); procedure, shortened: as §3
T2 sequence (Q8IXJ6 whole entry): T1 sequence (whole entry)

Homo sapiens = species on record: Homo sapiens; assay: Inhibition of protease (unknown origin) using deacetylated peptide as substrate assessed as luminescence at 25 uM after 30 mins relative to control; parameters: scale not given: the % may be the effect or the level left
MDA-MB-231 [5] = assay: Induction of apoptosis in human MDA-MB-231 cells assessed as upregulation of cleaved PARP protein expression at 2 to 8 uM after 24 hrs by Western blot analysis; assay type: functional, cell-based; procedure, shortened: as §1
HepG2 = assay: Growth inhibition of human HepG2 cells after 72 hrs by MTS assay; assay type: functional, cell-based; settings: HepG2, 72 h
Procedure, shortened: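 Cells in DMEM with 10% heat-treated FBS and penicillin/streptomycin, subcultured at 85–90% confluence and used within 15 passages. Seeded 2500 cells/well and grown 24 h, then compound was added (0.5% v/v DMSO final) for 72 h at 37 °C, 5% CO2. MTS was added for 4 h in the dark and absorbance read at 490 nm. Viability is corrected for compound and vehicle blanks.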

[6] = molecular target: T1, NAD-dependent protein deacetylase sirtuin-2 (Homo sapiens); assay: Inhibition of SIRT2 in human HepG2 cells assessed as increase in acetylated p53 at Lys382 and alpha-tubulin level at 2 to 4 uM after 6 hrs by Western blot analysis; assay type: cell-based; procedure, shortened: as §1
[7] = Self-aggregation of the compound in PBS assessed as derived light scattering count rate at 10 uM at pH 7.4 (reference value: 15.5 +/- 0.4 kilocount/sec); assay type: physicochemical; settings: buffer, pH 7.4, 10 µM
[8] = molecular target: T3, NAD-dependent protein deacetylase sirtuin-1 (Homo sapiens, UniProt Q96EB6); assay: Inhibition of human recombinant SIRT1 assessed as deacetylation of N-acetyl lysine residue in p53 (317 to 320) after 30 mins by luciferase-mediated luminescence assay
T3 sequence (Q96EB6 whole entry): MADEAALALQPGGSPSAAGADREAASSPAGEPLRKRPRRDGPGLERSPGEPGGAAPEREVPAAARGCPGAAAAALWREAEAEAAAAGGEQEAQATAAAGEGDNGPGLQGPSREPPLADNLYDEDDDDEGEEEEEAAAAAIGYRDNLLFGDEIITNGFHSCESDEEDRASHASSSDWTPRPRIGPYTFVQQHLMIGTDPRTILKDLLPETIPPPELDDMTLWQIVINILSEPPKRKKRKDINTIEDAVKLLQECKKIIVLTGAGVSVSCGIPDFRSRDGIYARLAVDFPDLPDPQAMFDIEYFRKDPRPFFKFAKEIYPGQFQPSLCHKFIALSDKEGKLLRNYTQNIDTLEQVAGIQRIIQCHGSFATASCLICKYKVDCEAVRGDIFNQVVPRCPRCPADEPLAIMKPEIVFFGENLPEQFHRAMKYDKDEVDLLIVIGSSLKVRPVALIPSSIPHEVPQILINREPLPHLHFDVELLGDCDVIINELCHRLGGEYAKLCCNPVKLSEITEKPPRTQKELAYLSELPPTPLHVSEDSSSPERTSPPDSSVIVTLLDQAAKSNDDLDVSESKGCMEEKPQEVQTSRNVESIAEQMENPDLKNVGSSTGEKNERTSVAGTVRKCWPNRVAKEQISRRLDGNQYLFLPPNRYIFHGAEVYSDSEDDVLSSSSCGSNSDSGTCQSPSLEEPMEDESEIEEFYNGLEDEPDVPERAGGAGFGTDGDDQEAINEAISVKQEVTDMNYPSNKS

[9] = molecular target: T1, NAD-dependent protein deacetylase sirtuin-2 (Homo sapiens); assay: (§4) Non-competitive inhibition of human recombinant SIRT2 using Z-QPK(Me)2K(Ac) as substrate assessed as decrease in maximal enzyme activity preincubated for 60 mins followed by substrate addition measured after 30 mins by double-reciprocal plot analysis in presence of 185 to 5000 uM NAD+; procedure, shortened: as §3
[10] = molecular target: T2, NAD-dependent protein deacetylase sirtuin-2; assay: as §4; settings: read-out: Ki(app); procedure, shortened: as §3
MDA-MB-231 [11] = assay: Induction of apoptosis in human MDA-MB-231 cells assessed as upregulation of cleaved caspase-3 protein expression at 2 to 8 uM after 24 hrs by Western blot analysis; assay type: functional, cell-based; procedure, shortened: as §1
[12] = Self-aggregation of the compound in PBS assessed as derived light scattering count rate at 1 uM at pH 7.4 (reference value: 15.5 +/- 0.4 kilocount/sec); assay type: physicochemical; settings: buffer, pH 7.4, 1 µM
[13] = Solubility of the compound in phosphate buffer at pH 7.4 at 25 degC by turbimetric method; assay type: physicochemical
Procedure, shortened: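 Turbidimetric solubility. Compound from DMSO stock was added to phosphate buffer pH 7.4 at 1–50 µM final, with 1% v/v DMSO. Plate shaken 30 min at 25 °C and absorbance read at 620 nm. Solubility is assigned to the concentration range where absorbance rises two-fold or more, from 3 separate determinations.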

In the case of `CCCCCCCCn1c2c(c3cc(-c4ccc(S(C)(=O)=O)cc4)ccc31)CNCC2`, the IC50 [1] is reported as 2720 nM, the inhibition [2] is reported as “Active” and the inhibition [3] is reported as “Dose-dependent effect”. The Ki [4] was 2280 nM, the Activity (Homo sapiens) was 94.9% and the Activity (MDA-MB-231 [5]) was “Active”. The IC50 (HepG2) was 2100 nM, the inhibition [6] was “Active” and the Activity [7] was 95 kC/sec. The IC50 [8] was 16700 nM, the inhibition [9] was “Dose-dependent effect” and the Ki [10] was 3700 nM. For the same molecule, the Activity (MDA-MB-231 [11]) was “Active”, the Activity [12] was 15.6 kC/sec and the solubility kinetic [13] was 3.1 µM (≈ 1.36 µg/mL).

Source: ChEMBL document CHEMBL3407343, “Functionalized tetrahydro-1H-pyrido[4,3-b]indoles: a novel chemotype with Sirtuin 2 inhibitory activity” (Eur J Med Chem, 2015)
